# Assay outcomes (PubChem BioAssay)
# proCasp7 act: activates human procaspase-7, counter-screen for procaspase-3 activators. P55210. recombinant procaspase-7, Ac-DEVD-pNA absorbance 405 nm; D23A/D198A/D206A triple mutant, cannot self-cleave; scale: DMSO 0, 5 µM enzyme 100. activation, % at 8.5 µM. 330,000 tested, 0.093% active. AID 463210;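 active = percent activation above the screen-wide mean plus 3 SD, cut at about 25% in these data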
#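 Detection: p-Nitroaniline absorbance at 405 nm, read at 0 and 120 min; system: Uncleavable procaspase-7 mutant enzyme; evaluation: % activation from two-timepoint absorbance difference, scaled to controls; times: 1 h enzyme–compound preincubation and 2 h substrate reaction, both 25 °C; buffer or medium: Zinc-free HEPES pH 7.4 with 300 mM NaCl, 0.01% Triton X-100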
# aDG glyco up: increases alpha dystroglycan glycosylation; Pro5-aDG cells, alpha-DG glycosylation AlphaScreen (IIH6); 0% Pro5, 100% B10-LARGE cell signal; activation, % at 10 µM; 360,000 tested, 0.22% active; AID 624168;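 active = activation of at least 8% versus controls, or a plate z-score of at least 8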;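 note: Pro5 are CHO cells carrying HIG-tagged alpha-DG that lacks glycosylation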
# MPTP inh: inhibitors of mitochondrial permeability transition pore; isolated mouse mitochondria, Ca2+ swelling absorbance, 30 min; inhibition, % at 10 µM; 360,000 tested, 1.4% active;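 active = inhibition of 50% or more, scaled per plate between neutral and stimulator controls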;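 note: 0% = DMSO wells given calcium and 100% = 1 mM EGTA wells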
# NR3A LBD binder: NR3A (human) ligand-binding domain modulation; NR3A LBD differential scanning fluorimetry, Tm shift; 0% = protein alone, 100% = glycine-bound protein; Tm shift relative to glycine control, % at 25 µM; 340,000 tested, 2.5% active; AID 1259313;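 active = melting temperature shift of at least 10% of the positive control shift, at one fixed dose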
# proCasp3 act: procaspase-3 (human) activation | activation, % at 8.5 µM | 330,000 tested, 0.11% active | P42574 | recombinant procaspase-3 D3A, Ac-DEVD-pNA absorbance 405 nm;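 active = activation above the mean of all tested compounds plus 3 SD, cut at about 21% in these data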;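 note: 0% = DMSO alone and 100% = DMSO wells spiked with extra 5 µM PC-3 D3A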
# Target sequence (P42574 whole entry D9A/D28A/D175A): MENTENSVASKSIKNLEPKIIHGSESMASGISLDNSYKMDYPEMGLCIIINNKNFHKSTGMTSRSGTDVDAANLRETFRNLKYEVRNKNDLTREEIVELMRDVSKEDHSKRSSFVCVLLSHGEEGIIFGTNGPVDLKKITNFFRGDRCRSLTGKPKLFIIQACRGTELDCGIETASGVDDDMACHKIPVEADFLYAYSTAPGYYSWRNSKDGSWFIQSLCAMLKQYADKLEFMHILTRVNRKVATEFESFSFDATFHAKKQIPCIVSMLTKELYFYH
#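 Technique: 405 nm absorbance of p-nitroaniline, reads at 0 and 120 min; Test system: Procaspase-3 D3A mutant; Incubation: 1 h enzyme-compound preincubation, then 2 h substrate reaction, 25 °C; Repeats: singlicate, each compound tested once; Benchmarks: low control DMSO wells, high control DMSO plus 5 µM PC-3 D3A.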
# MPTP counter: membrane potential counter-screen of mitochondrial pore inhibitors | inhibition, % at 10 µM | shares compounds with MPTP inh | isolated mitochondria, Rhodamine 123 fluorescence | 5,000 tested, 78% active; in the data active = inhibition above about 22%;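 note: 0% = DMSO vehicle and 100% = positive control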
# MPTP abs DR: MPTP inhibition, dose response swelling confirmation | shares compounds with MPTP inh | isolated mitochondria swelling, absorbance | IC50, µM | 780 tested, 58% active | AID 651561; in the data active = IC50 below about 20 µM
# MPTP cs DR: counter-screen for mitochondrial permeability transition pore inhibitors, dose response; shares compounds with MPTP inh; IC50, µM; isolated mitochondria counterscreen, fluorescence read-out; 780 tested, 49% active; AID 651564; in the data active = IC50 below about 80 µM
# * = called active by the depositor; i = inactive; . = not tested or not shown. Only some compounds are listed: those with a hit (about 3.7% of all), similar ones and a draw of the others.
SMILES,proCasp7 act,aDG glyco up,MPTP inh,NR3A LBD binder,proCasp3 act,MPTP counter,others
O=C(Nc1ccccc1)Nc1ccc(F)cc1F,8.9,-0.1,17.3,-7.9,3.6,.,
CCOC(=O)C1(CCOc2ccccc2)CCN(Cc2ccccc2O)CC1,10.8,0.1,1.5,-3.7,3.2,.,
CCOC(=O)c1ccc(-n2c(-c3ccco3)nc3ccccc3c2=O)cc1,10.8,-0.1,4.7,-0.1,4.4,.,
O=C(CCCCN1CCCCC1)c1ccc2c(c1)Cc1ccccc1-2,-5.2,5.3,94.7*,-15.8,3.3,81.2*,
COc1ccc2c(CC(=O)Nc3ccc(OC)nc3)coc2c1,0.5,0.1,1.2,-4.0,3.4,.,
O=C(CC1Nc2ccccc2NC1=O)NCCCN1CCCCCC1 (configuration not stated),11.7,-0.1,-4.8,-2.1,-1.9,.,
CC(=O)Nc1nc(-c2ccc(-c3ccccc3)cc2)cs1,.,0.0,0.4,.,.,.,
COc1ccc(CCC(=O)Nc2ccc(Cl)c(S(=O)(=O)N3CCCC3)c2)cc1,5.9,0.4,96.3*,-0.5,-6.3,85.0*,
O=C(CSc1nc2ccccc2o1)Nc1ccc(N2CCOCC2)c(Cl)c1,-1.6,0.1,96.7*,-1.1,-7.5,93.4*,
CC(C)(C)c1ccc(S(=O)(=O)N2CCC(c3nc4ccc(Cl)cc4[nH]3)CC2)cc1,8.4,1.1,93.8*,2.3,0.8,89.5*,
CC1CCCCC1NC(=O)COc1ncnc2sccc12 (configuration not stated),1.3,-0.1,1.2,-0.4,-6.4,.,
CCCN(Cc1ccccc1)C(=S)Nc1cccc(C(F)(F)F)c1,-12.7,-0.3,59.9*,-3.4,6.3,63.3*,
Cc1ccc(NC(=O)COC(=O)c2ccccc2Nc2ccccc2)cc1,5.8,0.7,5.8,-1.9,11.1,.,
O=C(CCSc1nc2ccccc2s1)N/N=C/c1c(O)ccc2ccccc12,-37.0,0.5,77.0*,-0.1,-8.2,63.0*,
COc1ccc(NC(=S)NC(NC(=O)c2ccc(Cl)cc2Cl)C(Cl)(Cl)Cl)c([N+](=O)[O-])c1 (configuration not stated),7.6,-0.1,86.6*,10.9*,1.4,53.8*,
CCCn1c(CN2CCN(c3cccc(Cl)c3)CC2)nc2c1c(=O)n(C)c(=O)n2C,1.1,0.8,77.7*,-2.5,6.9,79.6*,
CCOc1ccc(NC(=O)c2ccccc2NS(=O)(=O)c2ccc(F)cc2)c([N+](=O)[O-])c1,1.3,-0.1,91.6*,4.2,-2.1,93.6*,
CCOC(=O)c1ccc(N2CCN(c3ccc(F)cc3)CC2)c(NC(=O)Nc2cccc(OC)c2)c1,6.3,-0.1,91.7*,1.9,-5.2,83.9*,
Cn1nc(C(C)(C)C)cc1C(=O)NCc1ccc(N2CCCC2=O)cc1,-6.8,4.7*,95.3*,-0.2,0.5,92.5*,
CC1(C2CCC3C4CCC5CC6(CCC5(C)C4C(=O)CC32C)OCCO6)OCCO1 (configuration not stated),.,-0.1,-0.3,-0.2,.,.,
O=C(Nc1cc(S(=O)(=O)N2CCOCC2)ccc1O)c1ccc(S(=O)(=O)N2CCCCC2)cc1,11.5,-0.1,-1.0,-8.1,6.8,.,
COc1cccc(C(=O)Nc2cccc(OCC(=O)c3ccccc3)c2)c1,6.8,0.6,-2.0,-14.1,-2.8,.,
CCCCCCCCCCCC1=C(O)C(=O)C=C(O)C1=O,-13.6,0.1,3.3,-13.6,7.8,.,
CC(C)(C)OC(=O)NCCC(=O)N/N=C/c1cccc2nccnc12,-0.6,-0.1,5.1,4.8,0.2,.,
CC(=O)c1cccc(S(=O)(=O)Nc2ccc3nc(C)sc3c2)c1,-3.1,0.4,91.3*,-0.3,1.6,57.4*,
COc1ccccc1NC(=O)COC(=O)CCC1CCCC1,-10.8,0.0,-0.1,4.0,6.2,.,
